Assay outcomes from PubChem.
Fibroblast inh: antiproliferative effect on LL 47 fibroblasts – human, LL 47 cells, CellTiter-Glo luminescence, primary screen | LL 47 human lung fibroblast viability, ATP luminescence; hits give low values | viability, % at 10 µM | 85,000 compounds, 1.1% hits | AID 719, 2007;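 active = viability at or below 50% in the single dose screen; inactive = viability above 50%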;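 note: compound exposure lasted 72 h before the ATP readout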
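Material: human lung fibroblast line LL 47, low passage; Evaluation: viability percentage against median untreated-cell control; Buffer or medium: 15% FBS in IMEM; Incubation: 72 h compound exposure at 37 °C after overnight plating; Dosing: 0.1% DMSO in all compound wells; Measured by: CellTiter-Glo luminescence.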
tolC growth inh: growth inhibitors of E. coli tolC mutant, primary screen, strain BW25113 ΔtolC::kan, 384-well; growth inhibition, % at 10 µM (by protocol); 65,000 compounds, 2.2% hits; OD615; AID 573, 2007;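 active = growth inhibition at or above a cutoff equal to the mean over every tested compound plus 3 SD, cut at about 60% in these data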;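 note: growth measured after 20 h incubation at 37 °C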
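System: E. coli ΔtolC::kan strain BW25113; Buffer or medium: LB broth supplemented with 50 µg/mL kanamycin; Compound: 10 µM final, single dose; Incubation: bacterial growth with compound for 20 h at 37 °C; Signal: A615 absorbance measurement; Evaluation: growth inhibition in percent.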
H69AR inhibit: proliferation blockers of H69AR lung cancer cells, primary screen, cell-based, human, 86K library | H69AR lung tumor viability, ATP luminescence, 72 h; hits give low values | viability, % at 10 µM | 85,000 compounds, 6% hits;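 active = viability at or below 40%; inactive = viability above 40%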;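 note: multidrug resistant small cell line overexpressing MRP-1 efflux transporter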
HUVEC prolif 384: inhibitors of HUVEC proliferation, primary screen, cell-based, 384-well; CellTiter-Glo luminescence, 72 h; hits give low values; viability, % at 10 µM (by protocol); 86,000 compounds, 1.1% hits; AID 648, 2007;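 active = viability at or below 30%; inactive = viability above 30%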
E coli WT exp: growth inhibitors of wild-type E. coli, primary screen, strain BW25113, expanded library, OD600; OD600 absorbance; growth inhibition, % at 100 µM; 98,000 compounds, 0.15% hits;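 active = growth inhibition above about 50% at one test dose, limit read from the data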;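 note: growth measured after 20 h incubation at 37 °C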
Jurkat tox 60K: cytotoxicity toward Jurkat T cells, primary screen, cytotoxicity control, cell-based, Jurkat E6.1, 60K MLSMR library; Jurkat E6.1 viability, ATP luminescence, 48 h; 56,000 compounds, 1.2% hits; inhibition, % at 4 µM;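 active = inhibition above the mean inhibition of all tested compounds plus 3 SD, cut at about 28% in these data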
Hits are given with their value; . = inactive; / = not tested or not shown. Only some compounds are listed: those with a hit (about 6.4% of all), similar ones and a draw of the others.

SMILES | Fibroblast inh | tolC growth inh | H69AR inhibit | HUVEC prolif 384 | E coli WT exp | Jurkat tox 60K
O=C(Nc1ccc(Br)cn1)c1ccc2nccnc2c1 | . | . | 34 | . | / | .
CC(C)CNC(=O)c1ccc(COc2ccc(Cl)cc2Cl)o1 | . | / | . | . | . | /
Cc1ccc(C(=O)C2CCN(CC(=O)Nc3ccc(N(C)C)cc3)CC2)cc1 | . | . | . | . | . | .
O=C1CC(c2cccs2)Cc2nc(NCC3CCCO3)ncc21 (stereo not drawn) | . | . | / | . | . | .
O=C(NNC(=S)NC(=O)c1cccnc1)c1ccccc1 | / | / | / | / | 53 | /
CC(C)(C)OC(=O)N1CC=C2C(C#N)=C(N)C(C#N)(C#N)C(c3cccs3)C2C1 (stereo not drawn) | . | . | 23 | . | . | /
CC1CN(S(=O)(=O)c2ccccc2)CC(C)O1 (stereo not drawn) | . | . | . | . | . | .
COc1cccc(Cn2c(Oc3cccc(C)c3)nc3c2c(=O)n(C)c(=O)n3C)c1 | . | 83.7 | . | . | . | .
Clc1ccc2[nH]cc(-c3nnnn3-c3ccc4ccccc4c3)c2c1 | / | / | / | / | . | /
OC(c1cccc(OCc2ccccc2)c1)c1nnc(-c2ccccc2)o1 (stereo not drawn) | . | 74.7 | . | . | . | .
Cc1[nH]n2c(=O)c3c(nc2c1-c1ccccc1)CCC3 | . | . | 25 | . | . | .
Cc1noc(/C=C/N(C)C)c1S(=O)(=O)N1CCCC(C(=O)NCc2ccccc2Cl)C1 (stereo not drawn) | . | . | . | . | . | .
O=C(NNC(=O)c1ccc(SCC2CCCO2)c([N+](=O)[O-])c1)c1ccc(Cl)c([N+](=O)[O-])c1 (stereo not drawn) | . | / | 6.1 | . | . | /
N#CCCn1cc(/C=N/O)c(-c2ccc(Cl)cc2)n1 | . | / | . | . | . | /
COc1cc2c(cc1NC(=O)CSc1nnc(Cc3cccs3)n1Cc1ccco1)oc1ccccc12 | . | / | 36.5 | . | . | /
O=C(CCSc1nc(-c2ccco2)cc(C(F)(F)F)n1)N1CCCc2ccccc21 | . | 77 | . | . | . | .
O=C(c1ccccc1)N1CCN(c2ncnc3sc4c(c23)CCC4)CC1 | . | / | . | . | . | /
Cc1nn(Cc2ccc(F)cc2)c(C)c1NC(=O)c1noc2c1CCCCC2 | . | . | . | . | . | .
COc1ccc(N2CCN(c3oc(Cc4ccccc4)nc3C#N)CC2)cc1 | . | / | 35 | . | . | /
CCOC(=O)c1[nH]c2c(c1C)C(=O)CC(c1ccc(F)cc1)C2 (stereo not drawn) | . | . | . | . | . | 95.4
O=C1CC(N2CCN(c3nc4ccccc4s3)CC2)C(=O)N1c1cccc(F)c1 (stereo not drawn) | . | / | . | . | . | /
O=C(Nc1nc(-c2cccs2)cs1)c1cccc(S(=O)(=O)N2CCCCC2)c1 | . | . | . | . | . | .
O=C(CSc1n[nH]c(-c2ccccc2)n1)c1ccc(O)c(O)c1 | . | . | 27 | . | . | .
CCn1c(CSc2nc3ccccc3s2)nnc1SCC(=O)c1ccc(O)cc1O | / | / | / | / | . | /
CCOC(=O)c1sc(NC(=O)CSc2nccc(C)n2)c(C#N)c1C | . | / | 7.2 | . | . | /
SMILES | Fibroblast inh | tolC growth inh | H69AR inhibit | HUVEC prolif 384 | E coli WT exp | Jurkat tox 60K
O=C1NN(c2ccccc2)C(=O)/C1=C\c1cccc(OC(=O)c2cccs2)c1 | . | / | 3.8 | . | . | /
Nc1c(S(=O)(=O)c2cccs2)c2nc3ccccc3nc2n1/N=C/c1cccc(O)c1 | . | . | 4.0 | 4.9 | . | .
CCOC(=O)CSC1=C(C#N)C(c2ccc(C)o2)CC(=O)N1 (stereo not drawn) | 49 | . | . | . | . | 99
COc1ccc(N(Cc2ccccc2)C(=O)c2ccccc2[N+](=O)[O-])cc1 | / | / | / | / | . | /
COc1ccc(C2N(S(=O)(=O)c3ccccc3)CCN2S(=O)(=O)c2ccc(C)cc2)cc1 (stereo not drawn) | . | / | . | . | . | /
Cc1ccc(Sc2ccc(/C=N/O)cc2[N+](=O)[O-])cc1 | . | / | 1.1 | . | . | /
CC(C)Cn1c(N)c(C(=O)CSc2ccc3c(c2)OCCO3)c(=O)n(C)c1=O | . | . | . | . | . | 36
CCCCc1cc(=O)oc2cc(OCC(=O)N3CCc4ccccc43)ccc12 | . | / | 29 | . | . | /
CC(C)n1cc(/C=C2/SC(=O)N(CC(=O)Nc3ccc4c(c3)OCO4)C2=O)c2ccccc21 | / | / | / | / | . | /
